Reference: ChEMBL document CHEMBL1145814, “Antiretroviral activity of semisynthetic derivatives of glycopeptide antibiotics” (J Med Chem, 2003)
Values after ≈ are worked out from the molar mass of the structure shown. Values joined by “and” are separate entries in the source; they are usually repeats but may differ in a detail not shown here. Equal values may be shown once.

Legend:
[1] = organism: Mus musculus; experiment: Minimal inhibitory concentration required to cause a microscopic detectable alteration of C3H/3T3 embryo murine fibroblast cell morphology; assay type: functional
How it was run: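 Uninfected C3H/3T3 murine embryo fibroblast cultures were exposed to test compound and checked microscopically for changes in cell morphology. The MIC is the concentration causing a microscopically detectable alteration of morphology.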

[2] = system: CCRF-CEM; experiment: Inhibitory concentration against proliferation of human T-lymphocytic (CEM) cells; assay type: functional, cell-based
How it was run: (§1)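 (5–7.5) × 10^4 cells per well were incubated with test compound at 37 °C in a humidified CO2 atmosphere. L1210 murine leukemia cells grew for 48 h, and CEM and Molt4/clone 8 human lymphocytes grew for 72 h. Cells were then counted with a Coulter counter. IC50 is the concentration inhibiting proliferation by 50%.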

[3] = system: Human immunodeficiency virus 2; experiment: Concentration required to protect human T-lymphocytic cells against the cytopathogenicity of HIV-2; assay type: functional, organism-based
[4] = system: Human immunodeficiency virus 1; experiment: Effective concentration of compound required to protect human T-lymphocytic cells against the cytopathogenicity of HIV-1; assay type: functional, organism-based
[5] = system: L1210; experiment: Inhibitory concentration of compound against proliferation of murine lukemia cells L1210 was determined; assay type: functional, cell-based; conditions: Mus musculus; how it was run: as §1
[6] = system: MOLT-4; experiment: Inhibitory concentration of compound against proliferation of human T-lymphocytic cells MOLT-4/C8 was determined; assay type: functional, cell-based; how it was run: as §1
[7] = organism: Mus musculus; experiment: Effective concentration of compound required to protect C3H/3T3 embryo murine fibroblasts against the MSV induced transformation; assay type: functional, organism-based
How it was run: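 Monolayer murine embryo fibroblast C3H/3T3 cultures were infected with Moloney murine sarcoma virus at 75 focus-forming units and cultured with test compound. Transformation was examined microscopically on day 6 postinfection. EC50 is the concentration protecting cells against MSV-induced transformation by 50%.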

Row | SMILES | MIC [1] [µM] | IC50 ([2]; Homo sapiens, CCRF-CEM) [µM] | EC50 ([3]; Human immunodeficiency virus 2) [µM] | EC50 ([4]; Human immunodeficiency virus 1) [µM] | IC50 [5] [µM] | IC50 [6] [µM] | EC50 ([7]; Mus musculus, C3H/3T3) [µM] | IC50 ([2]; ccrf-cem) [µM] | EC50 [3] | EC50 [4] [µM] | EC50 [7] [µM]
1 | NCCCCCCCCCCNC(=O)[C@@H]1NC(=O)C2NC(=O)C(NC(=O)C3NC(=O)C4NC(=O)C(Cc5ccc(c(Cl)c5)Oc5cc3cc(c5O)Oc3ccc(cc3Cl)C2O)NC(=O)C(N)c2ccc(O)c(c2)Oc2cc(O)cc4c2)c2ccc(O)c(c2)-c2c(O)cc(O)cc21 (stereo not given in full) | 20 (≈ 27.1 µg/mL) | 402 | 12 | 6.5 | 500 | 225 | > 4 |  |  |  | 
2 | CN(Cc1ccc(Cl)cc1)Cc1c(O)cc2c(c1O)-c1cc(ccc1O)C1NC(=O)C3NC(=O)C4NC(=O)C(Cc5ccc(c(Cl)c5)Oc5cc3cc(c5O)Oc3ccc(cc3Cl)C(O)C(NC1=O)C(=O)N[C@H]2C(=O)O)NC(=O)C(N)c1ccc(O)c(c1)Oc1cc(O)cc4c1 (stereo not given in full) | > 100 | > 100 | 20 | 17 | > 100 | > 100 | 11 |  |  |  | 
3 | CCCCc1ccc(CNCc2c(O)cc3c(c2O)-c2cc(ccc2O)C2NC(=O)C4NC(=O)C5NC(=O)C(Cc6ccc(c(Cl)c6)Oc6cc4cc(c6O)Oc4ccc(cc4Cl)C(O)C(NC2=O)C(=O)N[C@H]3C(=O)NC)NC(=O)C(NC(=O)OC(C)(C)C)c2ccc(O)c(c2)Oc2cc(O)cc5c2)cc1 (stereo not given in full) | 20 (≈ 29.7 µg/mL) | > 100 | 12 | 6 | 70 | > 100 | > 4 |  |  |  | 
4 | NC1Cc2ccc(c(Cl)c2)Oc2cc3cc(c2O)Oc2ccc(cc2Cl)C(O)C2NC(=O)C(NC(=O)C3NC(=O)C(c3cc(O)cc(Oc4cc(C5NC(=S)N(c6ccccc6)C5=O)ccc4O)c3)NC1=O)c1ccc(O)c(c1)-c1c(cc(O)c(CNC3C4CC5CC(C4)CC3C5)c1O)[C@H](C(=O)O)NC2=O (stereo not given in full) | > 100 | 242 | 17 | 13 | 73 | > 250 | 2.9 |  |  |  | 
5 | CN[C@H](CC(C)C)C(=O)N[C@H]1C(=O)N[C@@H](CC(N)=O)C(=O)N[C@H]2C(=O)N[C@H]3C(=O)N[C@H](C(=O)N[C@H](C(=O)NCc4ccc(-c5ccc(Cl)cc5)cc4)c4cc(O)cc(O)c4-c4cc3ccc4O)[C@H](O[C@H]3C[C@](C)(N)[C@@H](O)[C@H](C)O3)c3ccc(cc3)Oc3cc2cc(c3O[C@@H]2O[C@H](CO)[C@@H](O)[C@H](O)[C@H]2O[C@H]2C[C@](C)(N)[C@@H](O)[C@H](C)O2)Oc2ccc(cc2Cl)[C@H]1O | 4 (≈ 7.03 µg/mL) | 8.6 | > 10 | > 10 | 15 | 7.7 | > 0.8 |  |  |  | 
6 | CNC(=O)[C@@H]1NC(=O)C2NC(=O)C(NC(=O)C3NC(=O)C4NC(=O)C(Cc5ccc(c(Cl)c5)Oc5cc3cc(c5O)Oc3ccc(cc3Cl)C2O)NC(=O)C(N)c2ccc(O)c(c2)Oc2cc(O)cc4c2)c2ccc(O)c(c2)-c2c1cc(O)c(CNC1C3CC4CC(C3)CC1C4)c2O (stereo not given in full) | > 20 | > 250 | 17 | 5 | 212 | > 250 | 9.5 |  |  |  | 
7 | CNC(=O)[C@@H]1NC(=O)C2NC(=O)C(NC(=O)C3NC(=O)C(CC(N)=O)NC(=O)C(N)C(O)c4ccc(c(Cl)c4)Oc4cc3cc(c4O)Oc3ccc(cc3)C2O)c2ccc(O)c(c2)-c2c1cc(O)c(CNC1C3CC4CC(C3)CC1C4)c2O (stereo not given in full) | > 100 | > 250 | 20 | 13 | > 250 | > 250 | 14 |  |  |  | 
8 | CCCCc1ccc(CN2CCN(Cc3c(O)cc4c(c3O)-c3cc(ccc3O)C3NC(=O)C5NC(=O)C6NC(=O)C(Cc7ccc(c(Cl)c7)Oc7cc5cc(c7O)Oc5ccc(cc5Cl)C(O)C(NC3=O)C(=O)N[C@H]4C(=O)NCCCN(C)C)NC(=O)C(N)c3ccc(O)c(c3)Oc3cc(O)cc6c3)CC2)cc1 (stereo not given in full) | 20 (≈ 30.5 µg/mL) | > 500 |  | 3 | 29 | 108 | 2.4 | > 250 | 5 µM and 13 µM | 4 | 3.5
9 | O=C(NC1C(=O)NC2Cc3ccc(c(Cl)c3)Oc3cc4cc(c3O)Oc3ccc(cc3Cl)C(O)C3NC(=O)C(NC(=O)C4NC(=O)C(NC2=O)c2cc(O)cc(c2)Oc2cc1ccc2O)c1ccc(O)c(c1)-c1c(O)cc(O)cc1[C@H](C(=O)O)NC3=O)OC12CC3CC(CC(C3)C1)C2 (stereo not given in full) | > 20 | 104 | 6 | 13 | 22 | 25 | 9.8 |  |  |  | 
10 | O=CC(=O)c1[nH]c2ccccc2c1NC1C(=O)NC2Cc3ccc(c(Cl)c3)Oc3cc4cc(c3O)Oc3ccc(cc3Cl)C(O)C3NC(=O)C(NC(=O)C4NC(=O)C(NC2=O)c2cc(O)cc(c2)Oc2cc1ccc2O)c1ccc(O)c(c1)-c1c(O)cc(O)cc1[C@H](C(=O)O)NC3=O (stereo not given in full) | > 100 | 108 | 15 | 10 | 192 | 108 | 4.4 |  |  |  | 
11 | CN[C@H](CC(C)C)C(=O)N[C@H]1C(=O)N[C@@H](CC(N)=O)C(=O)N[C@H]2C(=O)N[C@H]3C(=O)N[C@H](C(=O)N[C@H](C(=O)O)c4cc(O)cc(O)c4-c4cc3ccc4O)[C@H](O[C@H]3C[C@](C)(N)[C@@H](O)[C@H](C)O3)c3ccc(cc3)Oc3cc2cc(c3O[C@@H]2O[C@H](CO)[C@@H](O)[C@H](O)[C@H]2O[C@H]2C[C@](C)(N)[C@@H](O)[C@H](C)O2)Oc2ccc(cc2Cl)[C@H]1O | > 100 | > 500 | > 250 | > 250 | > 500 | > 500 | > 100 |  |  |  | 
